Yeast life ext – extends the lifespan of yeast; S. cerevisiae growth with nicotinamide, OD615; deaD strain in restrictive glucose medium; inhibition of the nicotinamide effect, % at 10 µM; hit rate 0.68% among 130,000;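 active = inhibition above a set limit, placed 3 SD over the median of all compounds, cut at about 26% in these data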;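 also: 0% = nicotinamide-treated wells and 100% = cells grown without nicotinamide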
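System: Modified budding yeast, DeaD strain | Buffer or medium: Restrictive glucose medium | Also added: 1.5 mM nicotinamide | Doses: 10 µM single point, 0.25% DMSO | Schedule: 48 h compound exposure at 30 °C, humidified | Detection: Absorbance at 615 nm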
SDO1 yeast rescue – restores growth of sdo1-depleted yeast | S. cerevisiae sdo1-depleted JHY4D growth rescue, OD600 30 h; active compounds read high; pdr5 snq2 efflux-pump mutant strain | z-score at 10 µM | hit rate 0.21% among 140,000;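 active = z-score above 3 at both the 24 hr and the 30 hr optical density reads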;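 also: z-score against mean and SD of all compound wells on the same plate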
Yeast growth inh – yeast BB579 growth reduction in restrictive medium | hit rate 0.51% among 140,000 | inhibition, % at 10 µM | S. cerevisiae BB579 growth, OD615, 48 h | AID 804;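 active = inhibition above a set limit, 3 SD over the mean compound inhibition, cut at about 44% in these data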
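Material: Saccharomyces cerevisiae DeaD strain BB579, replicative lifespan model yeast; buffer or medium: CSMM-D restrictive synthetic medium containing dextrose (glucose); compound: 10 µM single dose, DMSO 0.25%; timing: 48 h compound exposure at 30 °C after 4 h preincubation; signal: turbidity as optical density at 615 nm; benchmarks: positive control amphotericin B 10 µg/mL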
RAM network inh – yeast RAM network inhibition; inhibition, % at 50 µM; AID 868; hit rate 1.8% among 190,000; S. cerevisiae dse1pr::URA3 reporter, 5-FOA growth OD615, 2 d; analog-sensitive cbk1-as2 kinase mutant strain;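 active = inhibition above a set limit, 3 SD over mean compound inhibition, cut at about 8.4% in these data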;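 also: 0% = DMSO-only wells with no growth and 100% = 10 µM 1-NA-PP1 full growth; inhibition rescues growth on 5-FOA so higher OD means more RAM inhibition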
RAM efflux-def – RAM network inhibitors in efflux-deficient yeast; max inhibition, %; 1,200 tested, under 10 active; S. cerevisiae efflux-deficient reporter strain, 5-FOA growth OD615, 2 days; shares compounds with RAM network inh; AID 1305; call rule not given here;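 also: plate controls were vehicle for no effect and reference inhibitor for full effect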
* hit, by the source's call; . = no result given. Rows were chosen to be rich in hits. Some 2.7% of all compounds tested hit in one or more screens of this group.

SMILES	Yeast life ext	SDO1 yeast rescue	Yeast growth inh	RAM network inh	RAM efflux-def
O=[N+]([O-])c1ccc(C2CCCC/C2=N/OCc2ccc(F)cc2)c([N+](=O)[O-])c1 (stereo not given)	-3	-0.61	-43	13*	1
O=[N+]([O-])c1ccc(C2CCCC/C2=N/OCc2ccccc2F)c([N+](=O)[O-])c1 (stereo not given)	-5	-0.02	-34	8	.
Cc1ccc(C(=O)CSc2nnc(COc3cc(C)cc(C)c3)o2)cc1	5	-0.57	-21	12*	1
CC1=CC(C)(C)n2c(O)c(N=NC(N)=S)c3cccc1c32	11	0.16	-34	13*	5
CC(=O)c1c(C)nn(CC(O)COc2ccc3ccccc3c2)c1C (stereo not given)	.	.	.	0	.
COc1ccc(C(C)=O)cc1COC(=O)c1ccc2c(c1)OCO2	-19	-0.67	-9	8	.
CC(C)CNS(=O)(=O)c1ccc(CCC(=O)Nc2cc(Cl)ccc2Oc2ccccc2)cc1	-5	-0.26	-40	13*	3
CCCCCCN(C(=O)CCCCCN1C(=O)NC(c2ccc(-c3ccccc3)cc2)C(C(=O)OCc2ccccc2)=C1C)C(C(=O)NCCCC)c1ccc(OCC(=O)OC)cc1 (stereo not given)	4	-0.29	-19	13*	6
O=C(CSCc1cccc(CSCC(=O)Nc2ccc3ccccc3c2)n1)Nc1ccc2ccccc2c1	-6	-0.67	-67	7	.
COC(=O)c1ccc(OC)c(CSc2nnc(-c3ccc(C(C)(C)C)cc3)o2)c1	-8	-0.12	-36	14*	4
Cc1cc(C)c2c(=O)cc(C(F)(F)F)oc2n1	.	.	.	0	.
COC(=O)c1cc(-c2ccccc2)c2c(=O)n(C)c(=O)n(C)c2n1	.	.	.	0	.
COc1ccc2c(CC(=O)OCC(=O)Nc3cc(C)c(C)cc3[N+](=O)[O-])coc2c1	2	0.08	-38	12*	2
CC1CN(c2ccc(Cl)cc2[N+](=O)[O-])CCN1S(C)(=O)=O (stereo not given)	.	.	.	2	.
Cc1ccc(OCCn2cc(/C=C(\C#N)C(=O)NCC3CCCO3)c3ccccc32)cc1C (stereo not given)	-1	0.66	-21	12*	6
COc1cc(CNn2c(C)n[nH]c2=S)cc(Cl)c1OCc1ccc(F)cc1	5	-0.67	-46	12*	1
O=C(CSc1nnc(CNc2ccc(F)cc2)o1)c1ccccc1	.	.	.	2	.
CC(C)N(Cc1nc(-c2ccccc2)no1)C(=O)COc1ccccc1	-12	0.33	-7	1	.
Brc1ccc(CSc2nnc(Cc3c[nH]c4ccccc34)o2)cc1	-8	-1.1	-30	13*	2
C=CCN(CC=C)S(=O)(=O)c1ccc(NC(=S)NC(=O)c2ccc(-c3ccccc3)cc2)cc1	-3	-0.93	-26	17*	4
Cc1ccc(C(=O)O/N=C\c2ccc(N3CCOCC3)c([N+](=O)[O-])c2)cc1	-21	0.53	-58	4	.
Cc1nnc(SC/C=C/c2ccccc2)n(N)c1=O	.	.	.	3	.
O=C1/C(=C/c2ccccn2)SC(=S)N1NS(=O)(=O)c1ccccc1	.	.	.	7	.
COc1ccc(CN(C(=O)CSc2nnc(-c3ccc(F)cc3)o2)c2ccc(F)cc2)cc1	5	0.03	-17	7	.
COCCN1CCn2c(nc3cc(NC(=O)c4cccs4)ccc32)C1	9	0.35	-87	1	.
SMILES	Yeast life ext	SDO1 yeast rescue	Yeast growth inh	RAM network inh	RAM efflux-def
COc1ccc(-c2ccc(SCC(=O)NCc3ccc4c(c3)OCO4)nn2)cc1OC	.	.	.	12*	6
Cc1cc2cc3c(cc2nc1SCC(=O)O)OCCO3	-21	-0.45	-16	4	.
O=C(CC(c1ccccc1)(c1ccccc1)c1ccccc1)N[C@@H](Cc1ccccc1)C(=O)O	.	.	.	13*	2
CC1(C)Cc2ccccc2C(CSc2ccccc2C(=O)O)=N1	.	.	.	1	.
COc1cc(-c2nc(CN(C)C(C)c3ccncn3)c(C)o2)ccc1F (stereo not given)	.	.	.	2	.
CCCNS(=O)(=O)c1ccc(CCC(=O)Nc2cc(Cl)ccc2Oc2ccccc2)cc1	.	-0.71	-30	12*	5
Cc1ccccc1N/C(SCc1ccc(Cl)cc1)=C(/C#N)C(=O)NCc1ccco1	4	-0.04	-29	15*	6
O=C(OCc1ccccc1F)c1ccc2c(c1)-c1ccccc1C2=O	-10	-0.92	-21	13*	3
CCCCCCNC(=O)c1cc(-c2ccco2)nc2ccccc12	.	-1.1	-47	13*	2
O=C(C1CC1)N1CCc2cc(S(=O)(=O)NCCC3=CCCCC3)ccc21	-4	-0.83	-47	11*	2
N#Cc1nc(COc2cccc(Cl)c2)oc1N1CCN(c2ccccc2)CC1	1	1.3	-40	16*	3
CCCc1cc(-c2[nH]ncc2-c2ccc3c(c2)OCCCO3)c(O)cc1OC	-16	-1.7	-32	8	.
Cc1ccc(C)c(-c2csc(NC(=O)c3cnccn3)n2)c1	.	.	.	3	.
O=C(CN(Cc1cccs1)C(=O)c1csnn1)NC1CCCC1	.	0.69	-18	1	.
COc1ccc(C2NC(=O)NC(C)=C2C(=O)Nc2cc(C)ccc2C)cc1OC (stereo not given)	-14	0.17	0	12*	4
CCC(C)NS(=O)(=O)c1ccc(S(=O)(=O)N(CCc2ccc(OC)c(OC)c2)Cc2cccs2)cc1 (stereo not given)	2	0.53	-20	15*	2
CCOC(=O)/C(=C/c1ccc(N2CCC(c3ccccc3)=N2)cc1)C(C)=O	7	-1.5	-53	20*	2
COc1ccc(CCN(C(=S)Nc2ccccc2)C2CC(=O)N(c3ccccc3)C2=O)cc1 (stereo not given)	-17	-0.72	-45	3	.

Screens deposited in PubChem BioAssay by several laboratories.
